What was measured:
[1] = Activity of CMY-2 by spectrophotometry
How it was run: (§1)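 CMY β-lactamases purified from sonicated, ultracentrifuge-clarified extracts of E. coli DH5α clones (pB-cmy36, pB-cmy2) by Q- then S-Sepharose ion exchange (>90% pure by SDS-PAGE); steady-state hydrolysis kinetics measured spectrophotometrically, CMY-2 run in parallel.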

[2] = Ratio of Kcat to Km of CMY-2 by spectrophotometry; how it was run: as §1

| Compound | Km [1] [µM] | kcat [1] [s⁻¹] | kcat/Km [2] [M⁻¹ s⁻¹] |
| --- | --- | --- | --- |
| CC1(C)S[C@@H]2[C@H](NC(=O)Cc3ccccc3)C(=O)N2[C@H]1C(=O)O | 0.4 | 10 | 2.5e+07 |
| O=C(Cc1cccs1)N[C@@H]1C(=O)N2C(C(=O)O)=C(/C=C/c3ccc([N+](=O)[O-])cc3[N+](=O)[O-])CS[C@H]12 | 10 | 980 | 9.8e+07 |
| O=C(Cc1cccs1)N[C@@H]1C(=O)N2C(C(=O)[O-])=C(C[n+]3ccccc3)CS[C@H]12 | 120 | 300 | 2.5e+06 |
| CO/N=C(\C(=O)N[C@@H]1C(=O)N2C(C(=O)O)=C(COC(C)=O)CS[C@H]12)c1csc(N)n1 |  | < 0.01 |  |
